An excerpt weighted towards active compounds, which were near 2.9% of everything screened.
FGF22 binding – shifts melting point of recombinant human FGF22. recombinant FGF22 thermal shift, SYPRO orange fluorescence; percent of sucrose octasulfate shift, DMSO zero. activity (Tm shift, normalised), % at 9.99 µM. 340,000 compounds, 1.5% hits;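 active means mean Tm shift, scaled 0 neutral to 100 positive control, at about 1.3% or above, every replicate too, limit read from the data; inconclusive means no clear call, values can overlap the other calls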
Target sequence (Q9HCT0 whole entry, looked up): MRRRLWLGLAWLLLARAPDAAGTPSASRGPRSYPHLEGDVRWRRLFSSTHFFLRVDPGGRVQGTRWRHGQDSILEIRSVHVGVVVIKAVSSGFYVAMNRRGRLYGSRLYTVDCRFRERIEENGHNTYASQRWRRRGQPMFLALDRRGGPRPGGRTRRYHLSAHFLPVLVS
PglD inh – blocks C. jejuni PglD acetyltransferase activity | AID 602405 | inhibition, % at 12.5 µM | purified PglD enzyme, DTNB colorimetric CoA detection | 360,000 compounds, 0.098% hits; in the data active means inhibition above about 16%, passing the limit was not always enough; inconclusive means no clear call, values can overlap the other calls
PGC1a acetyl inh – PGC1a acetylation modulation, inhibitor mode. U2OS PGC1a acetylation, AlphaScreen anti-acetyl-lysine; with virally co-expressed GCN5 acetyltransferase. inhibition, % at 15.6 µM. 350,000 compounds, 0.17% hits;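 active means every replicate shows inhibition of at least 40%; inconclusive means mean inhibition at least 40% but some replicate below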
Ecoli rRNA inh – selective bacterial rRNA inhibition in E. coli | E. coli WT GFP vs humanized-ribosome RFP mutants, fluorescence, 24 h; active compounds read low; DMSO median 0, no signal -100 | GFP signal change (wild-type ribosome), % (no concentration beside the values) | 350,000 compounds, 1.6% hits;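 active means significant combined selectivity score with lowered wild-type GFP, culture density cut under 30%, mutant RFP and density less affected; inactive means any of these conditions unmet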
Cneo AK release – causes C. neoformans cell lysis; AID 651654; lysis activity, % at 15 µM; adenylate kinase release luminescence, 4 h; normalised: neutral wells 0, clomiphene wells 100; 360,000 compounds, 0.2% hits;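 active means mean lysis activity across replicates of at least 80%, whatever share of replicates individually reach that level; inactive means mean lysis activity below 80%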
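Assay system: C. neoformans cells. Amount: yeast cell density of 5 × 10^6 cells/mL. Technique: AK luminescence. Buffer or medium: YPD. Times: static 4 h at 37 °C with compound, 1 h detection. Dosing: single-point compound dose. Read-out: lysis from increased AK signal.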
Vif inh – inhibitors of HIV Vif; 340,000 compounds, 0.35% hits; HEK293T cells, Vif self-association by quenched fluorescence, imaging, 24 h; inhibition, % at 7.49 µM; in the data active means inhibition above about 50%, passing the limit was not always enough; inconclusive means no clear call, values can overlap the other calls; inactive means below about 31%
AID977621 – growth inhibition of wild-type GFP E. coli, dose response, H69 mutant RFP, cherry-pick. shares compounds with Ecoli rRNA inh. 1,900 tested, under 10 active. activity change, negative = inhibition at 50 µM. E. coli wild-type GFP strain growth, fluorescence, 24 h;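 active means Wild-type ribosome reporter drop at least double the humanized mutant ribosome reporter drop, growth loss under a set limit; inconclusive means no clear call, values can overlap the other calls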;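 further: wild-type GFP and H69 mutant RFP strains grown together 50/50 in each well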
AID977628 – growth of wild-type and h24-humanized E. coli strains – h24 mutant RFP vs wild-type GFP, cherry-pick, dose response; shares compounds with Ecoli rRNA inh; E. coli WT GFP strain growth, fluorescence, 24 h; activity change, negative = inhibition at 50 µM; 1,900 tested, under 10 active;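 active means compound lowering the normal-ribosome reporter at least twice as much as the humanized-ribosome reporter, growth loss under a set limit; inconclusive means no clear call, values can overlap the other calls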;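 further: wild-type GFP and h24 humanized RFP strains co-cultured 1 to 1 per well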
Large screens that a line does not name were inactive (follow-up assays come after a bar, where shown).

COc1cc(CCN(C(=O)c2cc3ccccc3[nH]2)C(c2ccccn2)c2nc3ccccc3[nH]2)cc(OC)c1 (stereo not given)	Ecoli rRNA inh -26 (no result: Vif inh) | AID977621 inactive | AID977628 inactive
O=C(NCc1ccccc1)c1cc(S(=O)(=O)N2CCCCC2)ccc1N1CCOCC1	Ecoli rRNA inh -17.8 | AID977621 inactive | AID977628 inactive
O=C(COC(=O)c1cccc(S(=O)(=O)N2CCCCC2)c1)NCc1cccc(Cl)c1	Ecoli rRNA inh -15 (no result: Vif inh) | AID977628 inactive
C[C@@H]1CN([C@@H](C)CO)C(=O)c2cc(NC(=O)CCCN(C)C)ccc2O[C@@H](C)CCCCO[C@@H]1CN(C)C(=O)Nc1ccc2c(c1)OCO2	none (no result: PglD inh, Cneo AK release, Vif inh)
Cc1ccccc1-n1ncc2c1CC(C)(C)CC2NC(=O)CCN1Cc2ccccc2C1=O (stereo not given)	Ecoli rRNA inh -24 | AID977621 inactive
Cc1ccc(S(=O)(=O)NCC[C@H]2CC[C@@H](NC(=O)CC3CC3)[C@@H](CO)O2)cc1	none (no result: Vif inh)
CCN1C(=O)c2cccc3c(S(=O)(=O)N(C)C)ccc1c23	none
Cc1ccc(-n2nnnc2SCC(=O)NC2CCCc3ccccc32)cc1 (stereo not given)	Ecoli rRNA inh -30.0 | AID977621 inactive
O=C(CC1CC1)Nc1ccc2c(c1)[C@@H]1C[C@H](CC(=O)N3CCOCC3)O[C@@H](CO)[C@@H]1O2	none (no result: Vif inh)
NS(=O)(=O)c1ccc(CCNC(=O)CCCCCNc2nc(=S)[nH]c3ccccc23)cc1	Ecoli rRNA inh -22.4 (no result: PglD inh, PGC1a acetyl inh, Cneo AK release, Vif inh) | AID977621 inactive | AID977628 inactive
CCOC(=O)c1cc2nc(-c3ccccc3)cc(C)n2n1	Ecoli rRNA inh -29 (no result: PGC1a acetyl inh) | AID977621 inactive | AID977628 inconclusive
CO[C@@H]1CN(C)C(=O)c2ccc(NC(=O)c3nc4ccccc4s3)cc2OC[C@@H](C)NC[C@H]1C	none (no result: Vif inh)
C[C@H]1CN([C@@H](C)CO)C(=O)c2cccc(NC(=O)CCCCCC(=O)Nc3ccccc3N)c2O[C@H]1CN(C)C(=O)Nc1ccc(C(F)(F)F)cc1	none (no result: PglD inh, Cneo AK release, Vif inh)
O=C(Nc1ccc(Cl)c(Cl)c1)N[C@@H]1CC[C@@H](CCn2cc(C3CCCCC3)nn2)O[C@H]1CO	Ecoli rRNA inh -42 (no result: Vif inh) | AID977621 inconclusive | AID977628 inconclusive
O=C(Nc1nc(-c2ccccn2)cs1)c1ccc2c(c1)OCCO2	none (no result: Vif inh)
CCC(=O)N1CC(=O)N2[C@H](CO)[C@@H](c3ccc(-c4cccnc4)cc3)[C@H]2C1	none (no result: FGF22 binding, PglD inh, Cneo AK release, Vif inh)
CC(=O)c1ccccc1OCCOCCOCCOc1ccccc1C(C)=O	Ecoli rRNA inh -22 | AID977621 inactive | AID977628 inconclusive
Cc1ccccc1-c1nc(CS(=O)(=O)CC(=O)N2CCCCC2)c(C)o1	Ecoli rRNA inh -19 | AID977621 inactive | AID977628 inactive
O=C(NCc1cccnc1)c1ccc([N+](=O)[O-])o1	none (no result: PGC1a acetyl inh)
O=C(NCc1ccccc1)C(=O)Nc1nc(C23CC4CC(CC(C4)C2)C3)cs1	none (no result: PGC1a acetyl inh)
Nc1ccccc1Sc1ccc(C(=O)c2ccccc2C(=O)O)cc1[N+](=O)[O-]	none
CN(C)CC(=O)N1CC2(C1)[C@H](c1ccccc1)[C@H](CO)N2C(=O)C1CCC1	none (no result: FGF22 binding, PglD inh, Cneo AK release, Vif inh)
COc1ccc(CSc2nc3ccccc3c(=O)n2CCCN2CCOCC2)cc1F	Ecoli rRNA inh -28 | AID977621 inactive | AID977628 inactive
COc1cc(OC)cc(-c2nc3ccccc3c(=O)n2OC(=O)c2ccc(C)c(C)c2)c1	Ecoli rRNA inh -22 (no result: PglD inh, PGC1a acetyl inh, Cneo AK release) | AID977621 inactive | AID977628 inactive
Cc1cccc(OCCC(=O)Nc2ccc(F)c(F)c2)c1	Ecoli rRNA inh -41 (no result: FGF22 binding, PglD inh) | AID977621 inactive
CCCC(=O)N1CC2(C1)CN(Cc1nccs1)[C@@H](CO)c1[nH]c3cc(OC)ccc3c12	none (no result: FGF22 binding, PglD inh, Cneo AK release, Vif inh)
C/C=C/c1ccc2c(c1)O[C@H](CN(C)Cc1ccncc1)[C@@H](C)CN([C@H](C)CO)S2(=O)=O	none (no result: Vif inh)
CO[C@H]1CN(C)C(=O)c2ccc(NC(C)=O)cc2OC[C@H](C)N(C(=O)c2ccc(F)cc2)C[C@H]1C	none (no result: Vif inh)
